Blank lines part the entries; values can stand above or below the compound they belong to. Activity calls are given as the source filed them. The calls are words filed in the database; no cut-off is given here.
Legend:
[1] = test system: Mus musculus; assay: Acute toxicity in Balb/C mouse assessed as change in plasma chemistry at 1.5 to 6.0 umol/kg, ip administered thrice a week for 2 weeks measured 48 hrs after last dose; format: organism-based; settings: in vivo
Outline: (§1)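 Male Balb/c mice aged 6–8 weeks, n=4 per group, dosed i.p. with compound suspended in PBS and filter sterilized, 10 ul/g body weight. Body weight tracked throughout the live phase. Under isoflurane anaesthesia, terminal cardiac-puncture bleed; serum taken for transaminases and other chemistries. Sacrifice by cervical dislocation 48 h after last dose, with liver and spleen weighed at necropsy. Kidneys examined by histopathology.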

[2] = test system: Mus musculus; assay: Inhibition of IR expression in Balb/C mouse adipose tissue assessed as upregulation of IR-A transcript at 6.0 umol/kg, ip administered thrice a week for 2 weeks measured 48 hrs after last dose by […]; format: functional
Outline: (§2)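 Male Balb/c mice, n=4 per group, dosed i.p. in PBS and sacrificed 48 h after last dose. Liver, kidney and adipose tissue homogenised at once in 4 M guanidine isothiocyanate, 25 mM EDTA, 50 mM Tris-HCl pH 6. RNA purified on columns and run by fluorescence-based quantitative RT-PCR. Target transcript levels normalised to cyclophilin A and expressed relative to saline-treated controls.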

[3] = test system: Mus musculus; assay: Acute toxicity in Balb/C mouse assessed as change in liver weight at 1.5 to 6.0 umol/kg, ip administered thrice a week for 2 weeks measured 48 hrs after last dose; format: organism-based; settings: in vivo; outline: as §1
[4] = test system: Mus musculus; assay: Inhibition of IR expression in Balb/C mouse liver assessed as upregulation of IR-A transcript at 6.0 umol/kg, ip administered thrice a week for 2 weeks measured 48 hrs after last dose by quantitative RT-PCR analysis
[5] = test system: Mus musculus; assay: Inhibition of IR expression in Balb/C mouse kidney assessed as upregulation of IR-A transcript at 6.0 umol/kg, ip administered thrice a week for 2 weeks measured 48 hrs after last dose […]; format: functional, organism-based; outline: as §2
[6] = test system: Mus musculus; assay: Inhibition of IR expression in Balb/C mouse liver assessed as reduction in IR-B transcript at 6.0 umol/kg, ip administered thrice a week for 2 weeks measured 48 hrs after last dose […]; format: functional, organism-based; outline: as §2
[7] = test system: Mus musculus; assay: Acute toxicity in Balb/C mouse assessed as reduction in body weight at 1.5 to 6.0 umol/kg, ip administered thrice a week for 2 weeks measured 48 hrs after last dose; format: organism-based; settings: in vivo; outline: as §1
[8] = test system: Mus musculus; assay: Inhibition of IR expression in Balb/C mouse liver assessed as upregulation of IR-A transcript at 1.5 umol/kg, ip administered thrice a week for 2 weeks measured 48 hrs after last dose by quantitative RT-PCR analysis
[9] = test system: Mus musculus; assay: Inhibition of IR expression in Balb/C mouse kidney assessed as upregulation of IR-A transcript at 1.5 umol/kg, ip administered thrice a week for 2 weeks measured 48 hrs after last dose […]; format: functional, organism-based; outline: as §2
[10] = test system: Mus musculus; assay: Inhibition of IR expression in Balb/C mouse kidney assessed as reduction in IR-B transcript at 1.5 umol/kg, ip administered thrice a week for 2 weeks measured 48 hrs after last dose […]; format: functional, organism-based; outline: as §2
[11] = test system: Mus musculus; assay: Inhibition of IR expression in Balb/C mouse adipose tissue assessed as reduction in IR-B transcript at 6.0 umol/kg, ip administered thrice a week for 2 weeks measured 48 hrs after last dose […]; format: functional; outline: as §2
[12] = test system: Mus musculus; assay: Inhibition of IR expression in Balb/C mouse kidney assessed as reduction in IR-B transcript at 6.0 umol/kg, ip administered thrice a week for 2 weeks measured 48 hrs after last dose […]; format: functional, organism-based; outline: as §2
[13] = test system: Mus musculus; assay: Acute toxicity in Balb/C mouse assessed as change in spleen weight at 1.5 to 6.0 umol/kg, ip administered thrice a week for 2 weeks measured 48 hrs after last dose; format: organism-based; settings: in vivo; outline: as §1
[14] = test system: Mus musculus; assay: Toxicity in Balb/C mouse assessed as change in body weight at 40 mg/kg, ip administered thrice a week for 2 weeks measured 48 hrs after last dose; format: organism-based; parameters: dose 40 mg/kg, route intraperitoneal; settings: in vivo
Outline: (§3)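 Male Balb/c mice, 6–8 wk, n=4/group, received compound i.p. in PBS (10 ul/g) 3x/wk for 2 wk. Body weight was monitored throughout. At 48 h after the last dose, mice were anesthetized with isoflurane and bled by cardiac puncture. Serum AST, ALT, BUN, bilirubin, glucose and triglycerides were compared with the saline group. ALT rise below 2x normal was counted as absent.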

[15] = test system: Mus musculus; assay: Toxicity in Balb/C mouse assessed as change in blood urea nitrogen levels at 40 mg/kg, ip administered thrice a week for 2 weeks measured 48 hrs after last dose; format: organism-based; parameters: dose 40 mg/kg, route intraperitoneal; settings: in vivo; outline: as §3
[16] = test system: BCL1; assay: Inhibition of PTEN expression in mouse BCL1 cells after 62 hrs by Western blotting; format: functional, cell-based; settings: BCL1, 62 h
Outline: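 BCL1 cells were grown in DMEM with 10% FBS at 37 °C, 5% CO2. Compound was delivered to 2×10^6 cells by electroporation (200 V, 1000 uF, 13 ohms), and cells were harvested 62 h later. Western blot of RIPA lysates used rabbit anti-PTEN and anti-CD40 (1:1000) with HRP secondary and ECL detection. PTEN was normalized to CD40. n=3, mean ± SD.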

[17] = test system: Mus musculus; assay: Toxicity in Balb/C mouse assessed as change in serum bilirubin levels at 40 mg/kg, ip administered thrice a week for 2 weeks measured 48 hrs after last dose; format: organism-based; parameters: dose 40 mg/kg, route intraperitoneal; settings: in vivo; outline: as §3
[18] = test system: Mus musculus; assay: Toxicity in Balb/C mouse assessed as change in serum ALT levels at 40 mg/kg, ip administered thrice a week for 2 weeks measured 48 hrs after last dose; format: organism-based; parameters: dose 40 mg/kg, route intraperitoneal; settings: in vivo; outline: as §3
[19] = test system: Mus musculus; assay: Inhibition of PTEN expression in Balb/C mouse liver at 40 mg/kg, ip administered thrice a week for 2 weeks measured 48 hrs after last dose by Western blot analysis; format: functional, organism-based; parameters: dose 40 mg/kg
Outline: (§4)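 Male Balb/c mice, 6–8 wk, n=4/group, dosed i.p. in PBS 3x/wk for 2 wk and killed 48 h after the last dose. Tissue was homogenized in RIPA buffer with protease inhibitors, and protein was measured by Lowry assay. Lysates were run on 10% PAGE and blotted to PVDF. Blots were probed with rabbit anti-PTEN (1:1000) and HRP anti-rabbit (1:2500), with ECL detection.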

[20] = test system: Mus musculus; assay: Toxicity in Balb/C mouse assessed as change in serum glucose levels at 40 mg/kg, ip administered thrice a week for 2 weeks measured 48 hrs after last dose; format: organism-based; parameters: dose 40 mg/kg, route intraperitoneal; settings: in vivo; outline: as §3
[21] = test system: Mus musculus; assay: Toxicity in Balb/C mouse assessed as change in serum AST levels at 40 mg/kg, ip administered thrice a week for 2 weeks measured 48 hrs after last dose; format: organism-based; parameters: dose 40 mg/kg, route intraperitoneal; settings: in vivo; outline: as §3
[22] = test system: Mus musculus; assay: Toxicity in Balb/C mouse assessed as change in serum triglyceride levels at 40 mg/kg, ip administered thrice a week for 2 weeks measured 48 hrs after last dose; format: organism-based; parameters: dose 40 mg/kg, route intraperitoneal; settings: in vivo; outline: as §3
[23] = test system: Mus musculus; assay: Inhibition of PTEN expression in Balb/C mouse kidney at 40 mg/kg, ip administered thrice a week for 2 weeks measured 48 hrs after last dose by Western blot analysis; format: functional, organism-based; parameters: dose 40 mg/kg; outline: as §4
[24] = test system: BCL1; assay: Inhibition of CD40 protein expression in mouse BCL1 cells after 62 hrs by Western blotting; format: functional, cell-based; settings: BCL1, 62 h

Compound: COCCO[C@@H]1[C@H](OP(=O)(S)OC[C@H]2O[C@@H](n3cnc4c(N)ncnc43)[C@H](OCCOC)[C@@H]2O)[C@@H](COP(=O)(S)O[C@H]2[C@@H](OCCOC)[C@H](n3ccc(N)nc3=O)O[C@@H]2COP(=O)(S)O[C@H]2[C@@H](OCCOC)[C@H](n3cnc4c(N)ncnc43)O[C@@H]2COP(=O)(S)O[C@H]2[C@@H](OCCOC)[C@H](n3ccc(N)nc3=O)O[C@@H]2COP(=O)(S)O[C@H]2[C@@H](OCCOC)[C@H](n3cnc4c(=O)[nH]c(N)nc43)O[C@@H]2COP(=O)(S)O[C@H]2[C@@H](OCCOC)[C@H](n3cnc4c(=O)[nH]c(N)nc43)O[C@@H]2COP(=O)(S)O[C@H]2[C@@H](OCCOC)[C@H](n3ccc(N)nc3=O)O[C@@H]2COP(=O)(S)O[C@H]2C[C@H](n3cc(C)c(=O)[nH]c3=O)O[C@@H]2COP(=O)(S)O[C@H]2[C@@H](OCCOC)[C@H](n3ccc(N)nc3=O)O[C@@H]2COP(=O)(S)O[C@H]2[C@@H](OCCOC)[C@H](n3ccc(N)nc3=O)O[C@@H]2COP(=O)(S)O[C@H]2C[C@H](n3cc(C)c(=O)[nH]c3=O)O[C@@H]2COP(=O)(S)O[C@H]2[C@@H](OCCOC)[C@H](n3cnc4c(=O)[nH]c(N)nc43)O[C@@H]2COP(=O)(S)O[C@H]2C[C@H](n3cc(C)c(=O)[nH]c3=O)O[C@@H]2COP(=O)(S)O[C@H]2[C@@H](OCCOC)[C@H](n3ccc(N)nc3=O)O[C@@H]2COP(=O)(S)O[C@H]2[C@@H](OCCOC)[C@H](n3cnc4c(N)ncnc43)O[C@@H]2COP(=O)(S)O[C@H]2C[C@H](n3cc(C)c(=O)[nH]c3=O)O[C@@H]2COP(=O)(S)O[C@H]2[C@@H](OCCOC)[C@H](n3ccc(N)nc3=O)O[C@@H]2COP(=O)(S)O[C@H]2[C@@H](OCCOC)[C@H](n3ccc(N)nc3=O)O[C@@H]2COP(=O)(S)O[C@H]2[C@@H](OCCOC)[C@H](n3cnc4c(N)ncnc43)O[C@@H]2CO)O[C@H]1n1ccc(N)nc1=O (some centres undefined)
- Activity [1]: Non-toxic
- Activity [2]: Active
- Activity [3]: Non-toxic
- Activity [4]: Active
- Activity [5]: Active
- Activity [6]: Active
- Activity [7]: Non-toxic
- Activity [8]: Active
- Activity [9]: Active
- Activity [10]: inactive
- Activity [11]: Active
- Activity [12]: inactive
- Activity [13]: Non-toxic

- IC50 [16]: 1000 nM
Compound: COCCO[C@@H]1[C@H](OP(=O)(S)OC[C@H]2O[C@@H](n3cc(C)c(=O)[nH]c3=O)C[C@@H]2OP(=O)(S)OC[C@H]2O[C@@H](n3ccc(N)nc3=O)[C@H](OCCOC)[C@@H]2OP(=O)(S)OC[C@H]2O[C@@H](n3cnc4c(N)ncnc43)[C@H](OCCOC)[C@@H]2OP(=O)(S)OC[C@H]2O[C@@H](n3cnc4c(=O)[nH]c(N)nc43)[C@H](OCCOC)[C@@H]2OP(=O)(S)OC[C@H]2O[C@@H](n3ccc(N)nc3=O)[C@H](OCCOC)[C@@H]2OP(=O)(S)OC[C@H]2O[C@@H](n3cnc4c(N)ncnc43)[C@H](OCCOC)[C@@H]2OP(=O)(S)OC[C@H]2O[C@@H](n3ccc(N)nc3=O)[C@H](OCCOC)[C@@H]2OP(=O)(S)OC[C@H]2O[C@@H](n3cnc4c(N)ncnc43)[C@H](OCCOC)[C@@H]2OP(=O)(S)OC[C@H]2O[C@@H](n3cc(C)c(=O)[nH]c3=O)C[C@@H]2OP(=O)(S)OC[C@H]2O[C@@H](n3ccc(N)nc3=O)[C@H](OCCOC)[C@@H]2OP(=O)(S)OC[C@H]2O[C@@H](n3cc(C)c(=O)[nH]c3=O)C[C@@H]2OP(=O)(S)OC[C@H]2O[C@@H](n3cnc4c(N)ncnc43)[C@H](OCCOC)[C@@H]2OP(=O)(S)OC[C@H]2O[C@@H](n3ccc(N)nc3=O)[C@H](OCCOC)[C@@H]2OP(=O)(S)OC[C@H]2O[C@@H](n3cnc4c(N)ncnc43)[C@H](OCCOC)[C@@H]2OP(=O)(S)OC[C@H]2O[C@@H](n3cnc4c(N)ncnc43)[C@H](OCCOC)[C@@H]2OP(=O)(S)OC[C@H]2O[C@@H](n3cnc4c(=O)[nH]c(N)nc43)[C@H](OCCOC)[C@@H]2OP(=O)(S)OC[C@H]2O[C@@H](n3cnc4c(N)ncnc43)[C@H](OCCOC)[C@@H]2OP(=O)(S)OC[C@H]2O[C@@H](n3cnc4c(N)ncnc43)[C@H](OCCOC)[C@@H]2OP(=O)(S)OC[C@H]2O[C@@H](n3cnc4c(N)ncnc43)[C@H](OCCOC)[C@@H]2O)[C@@H](CO)O[C@H]1n1ccc(N)nc1=O (some centres undefined)
- Activity [14]: Non-toxic
- Activity [15]: Non-toxic
- Activity [17]: Non-toxic
- Activity [18]: Non-toxic
- inhibition [19]: inactive
- Activity [20]: Non-toxic
- Activity [21]: Non-toxic
- Activity [22]: Non-toxic
- inhibition [23]: inactive

- IC50 [24]: 900 nM
Compound: Cc1cn(CC(=O)N(CCNC(=O)CN(CCNC(=O)CN(CCNC(=O)CN(CCNC(=O)CN(CCNC(=O)CN(CCNC(=O)CN(CCNC(=O)CN(CCNC(=O)CN(CCNC(=O)CN(CCNC(=O)CN(CCNC(=O)CN(CCN)C(=O)Cn2ccc(N)nc2=O)C(=O)Cn2cnc3c(N)ncnc32)C(=O)Cn2ccc(N)nc2=O)C(=O)Cn2cnc3c(N)ncnc32)C(=O)Cn2cnc3c(=O)[nH]c(N)nc32)C(=O)Cn2cnc3c(N)ncnc32)C(=O)Cn2cc(C)c(=O)[nH]c2=O)C(=O)Cn2cnc3c(=O)[nH]c(N)nc32)C(=O)Cn2cnc3c(N)ncnc32)C(=O)Cn2ccc(N)nc2=O)C(=O)Cn2cnc3c(N)ncnc32)CC(=O)NCCN(CC(=O)NCCN(CC(=O)NCCN(CC(=O)N[C@@H](CCCCN)C(N)=O)C(=O)Cn2cnc3c(=O)[nH]c(N)nc32)C(=O)Cn2cnc3c(N)ncnc32)C(=O)Cn2cc(C)c(=O)[nH]c2=O)c(=O)[nH]c1=O

Reference: ChEMBL document CHEMBL1155469, “Peptide nucleic acids conjugated to short basic peptides show improved pharmacokinetics and antisense activity in adipose tissue” (J Med Chem, 2010)
